Assay results from different studies.
MAL12: Alpha-glucosidase MAL12 (MAL12, Saccharomyces cerevisiae S288c, UniProt P53341)
ADRA1A I178V/M292L: Alpha-1A adrenergic receptor (ADRA1A, Homo sapiens, UniProt P35348, I178V/M292L)

Cn1c(=O)c2c(ncn2C)n(C)c1=O
IC50 (Solute carrier family 22 member 6 (SLC22A6, Homo sapiens, UniProt Q4U2R8); transporter uptake; inhibitor; radiometric; oocytes): 155 µM

NC(=S)N/N=C/c1cc2ccccc2nc1SCc1cn(CC(=O)Nc2ccc(O)cc2)nn1
IC50 (MAL12; enzyme activity; inhibitor): 311 µM

CCOC(=O)[C@H]1O[C@@H]1C(=O)N[C@@H](CC(C)C)C(=O)NCCC(C)C
IC50 (Cathepsin S (CTSS, Homo sapiens, UniProt P25774); enzyme activity; inhibitor; fluorescence): 19.1 µM

Cc1ccc2oc(=O)cc(NCCO)c2c1
IC50 (ADRA1A I178V/M292L; calcium signal; antagonist): 324 µM

Cc1cccc(C)c1NC(=O)Cn1cc(CSc2nc3ccccc3cc2/C=N/NC(N)=S)nn1
IC50 (MAL12; enzyme activity; inhibitor): 150 µM

Cc1ccc2[nH]c(=O)c(CNC3CCCCC3)cc2c1
IC50 (ADRA1A I178V/M292L; calcium signal; antagonist): 1.62 µM

Cc1ccccc1NC(=O)Cn1cc(CSc2nc3ccccc3cc2/C=N/NC(N)=S)nn1
IC50 (MAL12; enzyme activity; inhibitor): 354 µM

C[C@@H]1O[C@@H](O[C@H]2[C@H](O[C@H]3CC[C@]4(C)[C@H]5CC=C6[C@@H]7CC(C)(C)CC[C@]7(C(=O)O[C@@H]7O[C@H](CO[C@@H]8O[C@H](CO)[C@@H](O[C@@H]9O[C@@H](C)[C@H](O)[C@@H](O)[C@H]9O)[C@H](O)[C@H]8O)[C@@H](O)[C@H](O)[C@H]7O)CC[C@@]6(C)[C@]5(C)CC[C@H]4C3(C)C)OC[C@H](O)[C@@H]2O)[C@H](O)[C@H](O)[C@H]1O
IC50 (MAL12; enzyme activity; inhibitor): 0.47 µM

COc1cc(C(c2c(O)c3ccccc3oc2=O)c2c(O)c3ccccc3oc2=O)ccc1OCc1cn(CC(=O)Nc2cccc([N+](=O)[O-])c2)nn1
IC50 (MAL12; enzyme activity; inhibitor; absorbance): 16.3 µM

CC(=O)OC[C@H]1O[C@@H](OC[C@H]2O[C@@H](OC(=O)[C@]34CCC(C)(C)C[C@H]3C3=CC[C@@H]5[C@@]6(C)CC[C@H](O[C@@H]7OC[C@H](O)[C@H](O)[C@H]7O[C@@H]7O[C@H](CO)[C@@H](O)[C@H](O)[C@H]7O)C(C)(C)[C@@H]6CC[C@@]5(C)[C@]3(C)CC4)[C@H](O)[C@@H](O)[C@@H]2O)[C@H](O)[C@@H](O)[C@@H]1O[C@@H]1O[C@@H](C)[C@H](O)[C@@H](O)[C@H]1O
IC50 (MAL12; enzyme activity; inhibitor): 0.75 µM

COc1cc(C(c2c(O)c3ccccc3oc2=O)c2c(O)c3ccccc3oc2=O)ccc1OCc1cn(CC(=O)Nc2ccc(C)cc2C)nn1
IC50 (MAL12; enzyme activity; inhibitor; absorbance): 20.2 µM

C[C@@H]1O[C@@H](O[C@H]2[C@H](O)[C@@H](O)[C@H](OC[C@H]3O[C@@H](OC(=O)[C@]45CCC(C)(C)C[C@H]4C4=CC[C@@H]6[C@@]7(C)CC[C@H](O[C@@H]8OC[C@H](O)[C@H](O)[C@H]8O)C(C)(C)[C@@H]7CC[C@@]6(C)[C@]4(C)CC5)[C@H](O)[C@@H](O)[C@@H]3O)O[C@@H]2CO)[C@H](O)[C@H](O)[C@H]1O
IC50 (MAL12; enzyme activity; inhibitor): 0.89 µM

COc1cc(C(c2c(O)c3ccccc3oc2=O)c2c(O)c3ccccc3oc2=O)ccc1OCc1cn(CC(=O)Nc2ccccc2F)nn1
IC50 (MAL12; enzyme activity; inhibitor; absorbance): 61.4 µM

COc1ccc(NC(=O)Cn2cc(CSc3nc4ccccc4cc3/C=N/NC(N)=S)nn2)cc1
IC50 (MAL12; enzyme activity; inhibitor): 192 µM
